Series [1] relates to 3T3-L1. The series is described as follows: Inhibition of ROS production in TNF-alpha-induced insulin resistant mouse 3T3L1 cells at 10 uM after 48 hrs by DCFH-DA dye-based fluorescence assay. The format is functional, cell-based.
Series [2] deals with 3T3-L1. The experiment in a line: Induction of nitric oxide production in TNF-alpha-induced insulin resistant mouse 3T3L1 cells at 10 uM after 0.5 to 6 hrs by DAF-FM-2DA dye based fluorescence assay. The format is functional, cell-based. Summed up:
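Insulin-resistant 3T3-L1 adipocytes (TNF-α 4 ng/mL, 4 days) were treated for varying times, with or without 20 μM C-PTIO. Vehicle was DMSO 0.1% or NaOH 10 μM. Cells were washed in KRP, loaded with 10 μM DAF-FM-2DA in pH 7.4 PBS at 37 °C for 30 min, and read at Ex/Em 485/515 nm. Three experiments.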

In series [3] the test system is Platelet. The experiment in a line: Antiplatelet activity in platelet rich plasma (unknown origin) assessed as inhibition of arachidonic acid-induced platelet aggregation at 8 mM relative to control. The format is functional.
The subject of series [4] is Platelet. The experiment in a line: Antiplatelet activity in platelet rich plasma (unknown origin) assessed as inhibition of ADP-induced platelet aggregation at 4 mM relative to control. The format is functional.
For series [5], the system named is 3T3-L1. The series is described as follows: Induction of superoxide dismutase level in TNF-alpha-induced insulin resistant mouse 3T3L1 cells at 10 uM after 48 hrs. The format is functional, cell-based. In short, it runs like this:
(§1)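 3T3-L1 preadipocytes were differentiated, and mature adipocytes made insulin resistant with TNF-α (4 ng/mL) daily for 4 days. Cells were then treated in triplicate for 48 h, with or without 20 μM C-PTIO. Lysate GSH, SOD and MDA were measured with kits. Three experiments, mean ± SD.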

Series [6] relates to Platelet. The experiment in a line: Antiplatelet activity in platelet rich plasma (unknown origin) assessed as inhibition of ADP-induced platelet aggregation at 16 mM relative to control. The format is functional.
Series [7] deals with Platelet. The experiment in a line: Antiplatelet activity in platelet rich plasma (unknown origin) assessed as inhibition of arachidonic acid-induced platelet aggregation at 1 mM relative to control. The format is functional.
The subject of series [8] is Mus musculus. The series is described as follows: Antidiabetic activity in spontaneous db/db BKS.Cg-Dock7m +/+ Leprdb/J mouse assessed as decrease in blood glucose AUC at 10 mg/kg, po administered as daily dose via gavage for 18 days measured on day 12 up to 120 mins post glucose challenge by oral glucose tolerance test. The format is functional, organism-based. In short, it runs like this: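 Male db/db mice (BKS.Cg-Dock7m +/+ Leprdb/J), 6 weeks old on purchase, randomized, n=8 per group. Dosed by gavage in 0.5% CMC-Na daily for 18 consecutive days. Vehicle-dosed db/db and C57BL/6 mice served as model and control. Fasting glucose was read by glucometer every three days. On day 12, after an overnight fast, 2 g/kg glucose was given orally. Blood glucose was read at 0–120 min and AUC calculated. Mean ± SEM.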

Series [9] can be described thus: Toxicity in ICR mouse assessed mouse mortality at 2000 mg/kg, po administered as single dose via gavage treated on day 1 and measured daily up to 14 days. The format is organism-based. The following applies: in vivo, 336 h. Summed up: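 Mice of both sexes, 7 weeks old, were randomized and given one oral gavage dose on day 1. Dose levels were 500, 1000, 2000, 3000, 4000 or 5000 mg/kg, or 2000, 4000 and 5000 mg/kg, with n = 10 per group. Behaviour, health and mortality were checked daily for 14 days, and total deaths were counted on day 14. LD50 was calculated with 95% confidence limits.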

Series [10] has as its system 3T3-L1. The experiment in a line: Induction of nitric oxide mediated increase in insulin-stimulated 2-NBDG uptake in TNF-alpha-induced insulin resistant mouse 3T3L1 cells at 3 to 10 uM preincubated for 48 hrs followed by 2-NBDG addition measured after 30 mins in presence of insulin by fluorescence assay. The format is functional, cell-based. In short, it runs like this: (§2)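 Day-8 differentiated 3T3-L1 adipocytes received TNF-α (4 ng/mL) daily for 4 days. They were pretreated in triplicate for 48 h (C-PTIO 20 μM where indicated), then given 100 μM 2-NBDG at 37 °C for 30 min in the dark, with or without insulin. After KRP washes, fluorescence was read at Ex/Em 485/515 nm. Three experiments, mean ± SD.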

In series [11] the test system is Mus musculus. The experiment in a line: Effect on lipid metabolism in spontaneous db/db BKS.Cg-Dock7m +/+ Leprdb/J mouse assessed as increase in serum HDL level at 27 umol/kg, po administered as daily dose via gavage for 18 days. The format is functional, organism-based. In short, it runs like this:
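db/db mice were gavaged daily for 18 days in 0.5% CMC-Na (n=8 per group), with a vehicle model group. On day 19, blood was collected and serum prepared by centrifugation. Serum triglyceride and HDL were then measured.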

Series [12] concerns Platelet. The experiment in a line: Antiplatelet activity in platelet rich plasma (unknown origin) assessed as inhibition of ADP-induced platelet aggregation at 0.8 mM relative to control. The format is functional.
For series [13], the system named is 3T3-L1. The series is described as follows: Inhibition of ROS production in TNF-alpha-induced insulin resistant mouse 3T3L1 cells at 3 to 10 uM after 48 hrs in presence of nitric oxide scavenger C-PTIO by DCFH-DA dye-based fluorescence assay. The format is functional, cell-based.
Series [14] in a line: Metabolic stability in human liver microsomes after 2 hrs in presence of NADPH by HPLC analysis. The format is ADME, Microsome. The following applies: read-out: Stability. In short, it runs like this: (§3)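 Compound (100 mM DMSO stock) was added in triplicate to 0.1 M phosphate buffer pH 7.4 with 3.3 mM MgCl2 and human liver microsomes, then preincubated 5 min at 37 °C. NADPH (1.3 mM stock) was added and incubation continued 0, 0.5, 1, 2 or 6 h. Acetonitrile quench, then HPLC at 254 nm.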

Series [15] is described as follows: Metabolic stability in human liver microsomes measured immediately after compound addition in presence of NADPH by HPLC analysis. The format is ADME, Microsome. The following applies: read-out: Stability. Summed up:
as §3

Series [16] is described as follows: Metabolic stability in simulated intestinal fluid at pH 6.8 measured after 4 hrs by HPLC analysis. The format is ADME. The following applies: read-out: Stability. Summed up:
(§4)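 Gastric fluid was 1% pepsin in water, pH 1.5. Intestinal fluid was 1% trypsin with 0.68% KH2PO4, pH 6.8. Compound (100 mM DMSO stock) was diluted 1:1000 into each, in triplicate. Incubation was at 37 °C for 0, 2, 4, 6, 16 or 24 h. Acetonitrile (3 volumes) stopped it, then HPLC at 254 nm.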

The test system of series [17] is 3T3-L1. The series is described as follows: Induction of superoxide dismutase level in TNF-alpha-induced insulin resistant mouse 3T3L1 cells at 3 to 10 uM after 48 hrs. The format is functional, cell-based. Summed up:
as §1

A short description of series [18]: Metabolic stability in simulated gastric fluid at pH 1.5 measured after 24 hrs by HPLC analysis. The format is ADME. The following applies: read-out: Stability. Summed up: as §4
Series [19] in a line: Metabolic stability in simulated intestinal fluid at pH 6.8 measured after 24 hrs by HPLC analysis. The format is ADME. The following applies: read-out: Stability. In short, it runs like this: as §4
In series [20] the test system is 3T3-L1. The experiment in a line: Inhibition of MDA level in TNF-alpha-induced insulin resistant mouse 3T3L1 cells at 3 to 10 uM after 48 hrs. The format is functional, cell-based.
Series [21] can be described thus: Toxicity in spontaneous db/db BKS.Cg-Dock7m +/+ Leprdb/J mouse assessed as reduction in serum hematocrit value at 13.5 to 27 umol/kg, po administered as daily dose via gavage treated for 18 days. The format is organism-based. The following applies: in vivo, 432 h.
The test system of series [22] is Platelet. The experiment in a line: Antiplatelet activity in platelet rich plasma (unknown origin) assessed as inhibition of arachidonic acid-induced platelet aggregation at 0.4 mM relative to control. The format is functional.
For series [23], the system named is 3T3-L1. The experiment in a line: Induction of nitric oxide mediated increase in insulin-stimulated 2-NBDG uptake in TNF-alpha-induced insulin resistant mouse 3T3L1 cells at 3 to 10 uM preincubated for 48 hrs followed by 2-NBDG addition measured after 30 mins in presence of nitric oxide scavenger C-PTIO by fluorescence assay. The format is functional, cell-based. Summed up: as §2

Structures are written as SMILES. Calls of active or inactive are those of the source. The rule behind the calls is not given here.

Turning to `CN(CCOc1ccc(CC2SC(=O)NC2=O)cc1)c1ccccn1` (stereo not drawn) [ROSIGLITAZONE], the inhibition result in the series on 3T3-L1 [1] was “Active”. In the series on 3T3-L1 [2], the result was inactive. In addition, the inhibition at 8000 µM with Platelet [3] is 54.4%. Also, in the series with Platelet [4], the inhibition at 4000 µM came to 43.1%. Also, the outcome with 3T3-L1 [5] and in the series on Mus musculus [8] was Active. Moreover, in the series with Platelet [6], the inhibition at 16000 µM came to 68.9%. Also, in the series with Platelet [7], the inhibition at 1000 µM stood at 14.8%.

With `CCN(CC)/[N+]([O-])=N/OCOC(=O)/C=C/c1ccc(OC(=O)OCN2C(=O)SC(Cc3ccc(OCCN(C)c4ccccn4)cc3)C2=O)c(OC)c1` (stereo not drawn), the Activity entry in series [9] and in series [21] was “Non-Toxic” each time. In addition, the result in the series on 3T3-L1 [10], in the series with Mus musculus [11] and in the series with 3T3-L1 [17] was Active. Further, in the series with Platelet [12], the inhibition at 800 µM stood at 26.2%. The inhibition entry in the series on 3T3-L1 [13] was “inactive”. Moreover, the remaining at 2 h in series [14] came out at 85.3%. Further, the remaining at 0 h in [15] stood at 100%. Also, the remaining at 4 h in [16] is 96.9%. The remaining at 24 h in series [18] is 82.6%; in series [19], 75.5%. For the same compound, the inhibition result in the series on 3T3-L1 [20] was “Active”. For the same compound, the inhibition at 400 µM in the series on Platelet [22] was 40.6%. Moreover, in the series on 3T3-L1 [23], the result was inactive.

The record behind these values is ChEMBL document CHEMBL4325910, “Design and synthesis of rosiglitazone-ferulic acid-nitric oxide donor trihybrids for improving glucose tolerance” (Eur J Med Chem, 2019).
